These results are taken from ChEMBL document CHEMBL1146581, “Induction of apoptosis by xanthones from mangosteen in human leukemia cell lines” (J Nat Prod, 2003).

The source made the active and inactive calls. No cut-off for these calls is given here.

Data set [1] has as its system HL-60. The data set is described as follows: Cytotoxicity against human HL60 cells assessed as cell viability after 72 hrs by Trypan blue exclusion test. The settings on record: HL-60, 72 h. In kind it is functional, cell-based. The method in brief: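 HL60 (RIKEN Cell Bank) in RPMI-1640 with 10% heat-inactivated FBS, seeded at 1 × 10^5/mL. Exposed for 72 h to 5–40 µM compound added in DMSO (final 0.1% v/v). Viable cells counted by trypan blue dye exclusion. IC50 read from concentration–growth curves. Means ± SD of three experiments.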

The test system of data set [2] is K562. The experiment in a line: Induction of apoptosis in human K562 cells assessed as DNA ladder formation at 10 uM after 24 hrs by agarose gel electrophoresis. In kind it is functional, cell-based.
For another data set, the system named is PBMC. The experiment in a line: Cytotoxicity against concanavalin A-stimulated human PBMC cells at 10 uM after 72 hrs by Trypan blue exclusion test. It is filed as cell-based. The method in brief:
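Lymphocytes from healthy donors in RPMI-1640 with 10% heat-inactivated FBS, stimulated with concanavalin-A (75 µg/mL) for 48 h, then exposed to compound in DMSO (final 0.1% v/v). Viable cells counted by trypan blue dye exclusion in a counting chamber.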

Data set [3] has as its system NB-4. The data set is described as follows: Induction of apoptosis in human NB4 cells assessed as DNA ladder formation at 10 uM after 24 hrs by agarose gel electrophoresis. In kind it is functional, cell-based.
Data set [4] relates to NB-4. The data set is described as follows: Cytotoxicity against human NB4 cells assessed as cell viability at 5 uM after 72 hrs by Trypan blue exclusion test. It is filed as functional, cell-based. The method in brief:
(§1)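 Leukemia lines (RIKEN Cell Bank) grown in RPMI-1640 with 10% heat-inactivated FBS. Growth curves were followed at 1, 2, 5 and 10 µM compound delivered in DMSO (final 0.1% v/v), with untreated controls. Viable cell number counted by trypan blue dye exclusion in a counting chamber.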

The test system of data set [5] is HL-60. The data set is described as follows: Induction of apoptosis in human HL60 cells assessed as DNA ladder formation at 10 uM after 24 hrs by agarose gel electrophoresis. In kind it is functional, cell-based.
The subject of data set [6] is K562. The experiment in a line: Induction of apoptosis in human K562 cells assessed as nuclear condensation and fragmentation at 10 uM after 24 hrs using Hoechst stain by fluorescence microscopy. It is filed as functional, cell-based. Put shortly: (§2)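 Cells treated 24 h at 10 µM. Hoechst 33342 was added to the medium at 5 µg/mL for 30 min. Cells were then washed in PBS and nuclear condensation/fragmentation was scored by fluorescence microscopy (×400).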

The test system of data set [7] is U-937. The experiment in a line: Induction of apoptosis in human U937 cells assessed as DNA ladder formation at 10 uM after 24 hrs by agarose gel electrophoresis. In kind it is functional, cell-based.
Data set [8] deals with K562. The data set is described as follows: Cytotoxicity against human K562 cells assessed as cell viability at 10 uM after 72 hrs by Trypan blue exclusion test. It is filed as functional, cell-based. The method in brief:
as §1

In data set [9] the test system is HL-60. The data set is described as follows: Induction of apoptosis in human HL60 cells assessed as caspase 3 activation at 10 uM by Western blot. It is filed as functional, cell-based. Put shortly: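 HL60 treated with 10 µM over a time course. Lysis was in Tris pH 7.4/NP-40/deoxycholate/SDS buffer with protease inhibitors, 30 min on ice. 10 µg protein was run on a 5–20% SDS gradient gel and blotted to PVDF. The blot was probed overnight at 4 °C with rabbit anti-caspase-3, then HRP anti-rabbit, and detected by ECL. Pro (32 kD) and active (19/17 kD) forms were read.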
On the technique in general: A western blot detects proteins with antibodies after separation by electrophoresis.

For data set [10], the system named is HL-60. The experiment in a line: Induction of apoptosis in human HL60 cells assessed as nuclear condensation and fragmentation at 10 uM after 24 hrs using Hoechst stain by fluorescence microscopy. In kind it is functional, cell-based. Put shortly: as §2
Data set [11] deals with NB-4. The experiment in a line: Induction of apoptosis in human NB4 cells assessed as nuclear condensation and fragmentation at 10 uM after 24 hrs using Hoechst stain by fluorescence microscopy. In kind it is functional, cell-based. The method in brief:
as §2

The test system of data set [12] is K562. The experiment in a line: Cytotoxicity against human K562 cells assessed as cell viability at 5 uM after 72 hrs by Trypan blue exclusion test. It is filed as functional, cell-based. Put shortly: as §1
In data set [13] the test system is NB-4. The experiment in a line: Cytotoxicity against human NB4 cells assessed as cell viability at 10 uM after 72 hrs by Trypan blue exclusion test. It is filed as functional, cell-based. Put shortly:
as §1

The subject of data set [14] is U-937. The experiment in a line: Cytotoxicity against human U937 cells assessed as cell viability at 10 uM after 72 hrs by Trypan blue exclusion test. In kind it is functional, cell-based. Put shortly: as §1
For data set [15], the system named is U-937. The experiment in a line: Cytotoxicity against human U937 cells assessed as cell viability at 5 uM after 72 hrs by Trypan blue exclusion test. It is filed as functional, cell-based. Put shortly:
as §1

In data set [16] the test system is U-937. The data set is described as follows: Induction of apoptosis in human U937 cells assessed as nuclear condensation and fragmentation at 10 uM after 24 hrs using Hoechst stain by fluorescence microscopy. In kind it is functional, cell-based. The method in brief:
as §2

With `CC(C)=CCc1c(O)cc2oc3cc(O)c(O)c(CC=C(C)C)c3c(=O)c2c1O`, the IC50 in the data set with HL-60 [1] worked out at 6.1 µM.

As to `COc1cc2oc3cc(O)c(OC)c(CC=C(C)C)c3c(=O)c2c(O)c1CC=C(C)C`, the 50% inhibitory concentration (IC50) in the data set on HL-60 [1] turned out to be 7.6 µM.

In the case of `CC(C)=CCC/C(C)=C/Cc1c(O)cc2oc3c(O)cccc3c(=O)c2c1O` [MANGOSTINONE], in the data set on HL-60 [1], the IC50 amounted to 19 µM.

For the compound `COc1cc2oc3ccc(O)cc3c(=O)c2c(O)c1CC=C(C)C`, in the data set with HL-60 [1], the half-maximal inhibitory concentration (IC50) was 23.6 µM.

Consider `COc1c(O)cc2oc3cc(O)c(CC=C(C)C)c(O)c3c(=O)c2c1CC=C(C)C` [MANGOSTIN], for which the result in the data set with K562 [2], in the data set on NB-4 [3], with NB-4 [4], in the data set on HL-60 [5], in the data set with K562 [6] and in the data set on U-937 [7] was Active. Moreover, the outcome in the data set with K562 [8], with HL-60 [9], in the data set with HL-60 [10], with NB-4 [11], in the data set with K562 [12] and with NB-4 [13] was Active. The outcome with U-937 [14], in the data set on U-937 [15] and in the data set on U-937 [16] was Active. The Activity result in the data set with PBMC is “Non-toxic”. For the same compound, the 50% inhibitory concentration (IC50) with HL-60 [1] was 6.8 µM.

As for `CC(C)=CCc1c(O)cc2oc3c(CC=C(C)C)c(O)c(O)c(CC=C(C)C)c3c(=O)c2c1O` [GARCINONE E], in the data set on HL-60 [1], the IC50 turned out to be 15 µM.

For orientation: IC50 means the concentration that gives 50% inhibition.
